PMI act = activators of human phosphomannose isomerase. activation factor at 20 µM. 190,000 compounds, 0.005% hits. purified human PMI, coupled resazurin fluorescence, 20 min; hits give high values; 1 = vehicle control, 0 substrate-free wells. AID 1214;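 active = activation factor of 2 or more at 20 µM, relative to plate controls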
Target sequence (P34949 whole entry, looked up): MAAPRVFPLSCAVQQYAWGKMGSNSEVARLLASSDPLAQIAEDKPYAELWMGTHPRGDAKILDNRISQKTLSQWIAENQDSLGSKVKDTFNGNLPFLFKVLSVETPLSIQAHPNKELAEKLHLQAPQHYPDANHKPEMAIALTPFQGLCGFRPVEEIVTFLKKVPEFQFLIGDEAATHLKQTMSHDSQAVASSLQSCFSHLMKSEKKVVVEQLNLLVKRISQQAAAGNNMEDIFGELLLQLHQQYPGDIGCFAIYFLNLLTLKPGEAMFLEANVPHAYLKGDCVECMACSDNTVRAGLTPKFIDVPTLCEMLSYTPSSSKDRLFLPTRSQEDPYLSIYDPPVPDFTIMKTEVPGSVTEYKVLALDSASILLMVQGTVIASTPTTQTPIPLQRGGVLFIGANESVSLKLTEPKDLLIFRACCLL
PTEN del growth = growth suppressors of cells with PTEN tumor suppressor deletion; HCT116 PTEN-null viability, CellTiter-Glo, 60 h; hits give low values; viability, % at 10 µM; 140,000 compounds, 1.2% hits; AID 827;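 active = viability at or below a set limit, 4 SD under the median of all tested compounds, cut at about 3.7% in these data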;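 also: PTEN knockout HCT116 line with beta catenin targeted HCT116 as companion control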
PMI act satM6P = increases human PMI activity with near-saturating mannose 6-phosphate; 190,000 compounds, 0.34% hits; P34949; AID 1216; activation factor at 20 µM; coupled PMI enzyme assay, resazurin fluorescence, 20 min; hits give high values; 1 = untreated enzyme, 0 = substrate-free blank;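 active = activation factor of 2 or more at 20 µM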
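Technique: Diaphorase-driven resazurin-to-resorufin fluorescence, excitation 544, emission 590 nm | Assay system: Human PMI in coupled enzyme assay | Times: Enzyme reaction with compound 20 min at room temperature | Medium: HEPES-buffered pH 7.4 with magnesium and detergent | Reagent: Mannose-6-phosphate 1.0 mM (near-saturating) plus 0.22 mM NADP+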
bCat KO growth = beta-catenin-lacking colon tumor cell growth suppression | viability, % at 10 µM | HCT116 beta-catenin knockout viability, CellTiter-Glo, 60 h; hits give low values | 140,000 compounds, 1.5% hits;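 active = viability at or under a set limit, the compound median less 4 SD, cut at about 6% in these data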;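 also: 0% = Hyamine 1622 control at 20 µM and 100% = untreated cell control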
Lmaj promast = inhibitors of Leishmania major promastigote growth | inhibition, % at 10 µM | Leishmania major promastigotes, resazurin fluorescence viability | 200,000 compounds, 9% hits | AID 1063; in the data active = inhibition above about 50%;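 also: promastigotes grown with compound for 44 hours at 28 °C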
* hit, by the source's call. Most compounds without a hit are left out; they make up all but 9.6% or so of the library.

Screening O=c1oc2c(-c3cccc(F)c3)cc(O)cc2s1 returned PMI act 1.1, PMI act satM6P 1 and Lmaj promast -12.7.
Screening CCOc1ccc(C2=C(C=Nc3c(C)n(C)n(-c4ccccc4)c3=O)C(c3ccc(F)cc3)c3ccccc3O2)cc1 (configuration not stated) returned PMI act 0.9, PTEN del growth 84.2, PMI act satM6P 1, bCat KO growth 88.4 and Lmaj promast 56.8*.
`Cc1cc(NC(=O)CCSc2ccccc2)ccc1Br` gave PMI act 0.8, PTEN del growth 81.2, PMI act satM6P 0.9, bCat KO growth 82.3 and Lmaj promast 6.8.
COc1ccccc1/C=C/C(=O)NCc1ccccn1 was read as PMI act 1, PMI act satM6P 1 and Lmaj promast 4.4.
Cc1nn(-c2ccc([N+](=O)[O-])cc2)c2c1C(c1ccc(OC(F)F)cc1)N1C(=N2)C(=O)Nc2ccccc21 (configuration not stated) was read as PMI act 0.9, PMI act satM6P 1 and Lmaj promast 68.0*.
O=C(CCCSc1nc2ccccc2[nH]1)Nc1nnc(C2CC2)s1 was read as PMI act 0.9, PMI act satM6P 1.1 and Lmaj promast -1.3.
For COC(=O)c1cc2occc2n1Cc1nc(-c2ccc(Cl)cc2)oc1C the results were PMI act 1, PTEN del growth 93.5, PMI act satM6P 1, bCat KO growth 78.5 and Lmaj promast -2.7.
Cc1ccc(Nc2ncc(C(=O)NCCCN3CCN(C)CC3)c3ccccc23)cc1Cl was read as PMI act 1, PMI act satM6P 0.9 and Lmaj promast 84.1*.
`O=C(NC(=O)c1cccc(Cl)c1)OC[C@@H]1CCCN2CCCCC12` (some centres not stated) gave PMI act 0.9, PTEN del growth 108.2, PMI act satM6P 0.9, bCat KO growth 106.4 and Lmaj promast -4.0.
`CCOc1cc(/C=C2/NC(=O)NC2=O)cc(Br)c1OCc1ccc(C(=O)O)cc1` gave PMI act 1, PMI act satM6P 0.9 and Lmaj promast 3.5.
Nc1nc(SCC(=O)NCCO)nc2sc3c(c12)CCCC3 was read as PMI act 0.9, PMI act satM6P 0.9 and Lmaj promast 8.0.
`CC1CCCN(c2ccc(/C=C(\C#N)c3nn(-c4ccccc4)c(N)c3C#N)cc2[N+](=O)[O-])C1` (configuration not stated) gave PMI act 0.8, PTEN del growth 51.7, PMI act satM6P 0.8, bCat KO growth 54.4 and Lmaj promast 95.6*.
`CN1CCN(CCC(=O)N2c3ccccc3Sc3ccc(C(F)(F)F)cc32)CC1` gave PMI act 1, PTEN del growth 102.4, PMI act satM6P 1, bCat KO growth 95.4 and Lmaj promast 55.3*.
Screening COc1ccc(/C=C/C(=O)N2CCN(S(=O)(=O)c3ccccc3)CC2)cc1OC returned PMI act 1.1, PMI act satM6P 1.1 and Lmaj promast 7.1.
`CC12COC3(C(=O)Nc4ccc5ccccc5c4)CC1CCC32C` (configuration not stated) gave PMI act 0.8, PMI act satM6P 0.7 and Lmaj promast 21.3.
For CCOc1cc(NC(=O)c2ccco2)c(OCC)cc1NC(=O)Cc1cccc(OC)c1 the results were PMI act 0.7, PTEN del growth 107.5, PMI act satM6P 0.8, bCat KO growth 95.0 and Lmaj promast 63.4*.
`CC1CCCN(CCOc2ccc3ccccc3c2Br)C1` (configuration not stated) gave PMI act 0.9, PMI act satM6P 0.9 and Lmaj promast 87.8*.
`CCCCCC(=O)N/N=C/c1ccco1` gave PMI act 0.9, PTEN del growth 98.7, PMI act satM6P 1, bCat KO growth 92.2 and Lmaj promast 77.8*.
O=C1CN(C(=O)c2ccc(Br)o2)C(c2ccc(F)cc2)c2cc(F)ccc2N1 (configuration not stated) was read as PMI act 0.9, PTEN del growth 76.9, PMI act satM6P 1.1, bCat KO growth 67.5 and Lmaj promast 95.2*.

Screening data (PubChem BioAssay)
